Results as given in ChEMBL document CHEMBL2396604, “Synthesis and structure activity relationship of tetrahydroisoquinoline-based potentiators of GluN2C and GluN2D containing N-methyl-D-aspartate receptors” (J Med Chem, 2013).
Active and inactive are the calls of the source. The rule behind the calls is not given here.

How the values were obtained:
[1] = molecular target: Glutamate NMDA receptor; Grin1/Grin2a (Rattus norvegicus) (UniProt P35439+Q00959); test: Activity at rat recombinant GluN1/GluN2A receptor expressed in Xenopus oocytes assessed as potentiation of glycine/glutamate-induced effect at 100 uM by two-electrode voltage clamp technique relative to control; format: cell-based; conditions: Oocyte
Summary of the method: (§1)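 Two-electrode voltage clamp of oocytes at -40 mV, 2–5 days after cRNA injection. Bath solution (mM) 90 NaCl, 1.0 KCl, 0.5 BaCl₂, 0.005 EDTA, 10 HEPES, pH 7.4, 23°C. Compound applied with 100 µM glutamate plus 30 µM glycine; DMSO 0.05–0.5% final. Current expressed as percent of response without compound. For GluN2A, some oocytes were pretreated with 50 µM BAPTA-AM for 10 min or injected with K-BAPTA.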

[2] = molecular target: Ionotropic glutamate receptor NMDA 1/2D (Rattus norvegicus, UniProt P35439+Q62645); test: Activity at rat recombinant GluN1/GluN2D receptor assessed as potentiation of glycine/glutamate-induced activation by two-electrode voltage clamp technique; format: protein-complex assay
Ionotropic glutamate receptor NMDA 1/2D, sequence (Q62645 whole entry, other chains not shown): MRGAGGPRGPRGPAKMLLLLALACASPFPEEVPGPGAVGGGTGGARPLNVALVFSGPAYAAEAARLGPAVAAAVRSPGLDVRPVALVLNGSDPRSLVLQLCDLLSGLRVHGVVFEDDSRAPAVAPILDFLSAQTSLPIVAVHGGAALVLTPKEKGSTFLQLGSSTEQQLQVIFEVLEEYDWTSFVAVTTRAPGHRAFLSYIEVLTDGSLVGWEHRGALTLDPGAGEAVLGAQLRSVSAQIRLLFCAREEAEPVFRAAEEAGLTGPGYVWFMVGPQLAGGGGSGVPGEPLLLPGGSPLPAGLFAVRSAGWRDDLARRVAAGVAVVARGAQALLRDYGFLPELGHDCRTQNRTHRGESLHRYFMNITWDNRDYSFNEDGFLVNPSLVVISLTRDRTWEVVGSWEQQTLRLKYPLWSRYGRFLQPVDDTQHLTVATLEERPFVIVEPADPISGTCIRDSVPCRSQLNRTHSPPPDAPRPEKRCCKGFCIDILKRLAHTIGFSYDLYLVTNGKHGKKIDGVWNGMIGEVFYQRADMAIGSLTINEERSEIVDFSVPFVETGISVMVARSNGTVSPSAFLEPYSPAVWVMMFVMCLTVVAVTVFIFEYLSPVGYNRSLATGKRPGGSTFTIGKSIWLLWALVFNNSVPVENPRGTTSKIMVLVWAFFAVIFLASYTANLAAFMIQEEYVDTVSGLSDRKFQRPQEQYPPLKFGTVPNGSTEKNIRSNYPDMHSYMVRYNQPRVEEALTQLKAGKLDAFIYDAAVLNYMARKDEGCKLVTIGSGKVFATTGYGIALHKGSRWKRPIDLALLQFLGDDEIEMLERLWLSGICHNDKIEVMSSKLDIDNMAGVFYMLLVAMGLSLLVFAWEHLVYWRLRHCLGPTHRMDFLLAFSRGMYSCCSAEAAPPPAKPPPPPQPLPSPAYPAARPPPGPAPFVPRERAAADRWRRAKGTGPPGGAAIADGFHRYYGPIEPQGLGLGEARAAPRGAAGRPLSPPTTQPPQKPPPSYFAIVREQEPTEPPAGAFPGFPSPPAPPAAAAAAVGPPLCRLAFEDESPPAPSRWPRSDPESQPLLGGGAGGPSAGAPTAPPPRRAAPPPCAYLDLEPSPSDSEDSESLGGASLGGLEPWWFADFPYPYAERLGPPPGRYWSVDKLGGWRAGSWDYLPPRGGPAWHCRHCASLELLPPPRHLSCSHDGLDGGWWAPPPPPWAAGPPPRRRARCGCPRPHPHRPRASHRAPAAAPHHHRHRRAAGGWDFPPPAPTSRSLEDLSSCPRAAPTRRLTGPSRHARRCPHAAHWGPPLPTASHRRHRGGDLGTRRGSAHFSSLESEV

[3] = molecular target: Glutamate NMDA receptor; Grin1/Grin2c (Rattus norvegicus, UniProt P35439+Q00961); test: Activity at rat recombinant GluN1/GluN2C receptor assessed as potentiation of glycine/glutamate-induced activation by two-electrode voltage clamp technique; format: protein-complex assay
[4] = molecular target: Glutamate receptor 1 (Rattus norvegicus) (UniProt P19490); test: Activity at rat recombinant GluA1 receptor expressed in Xenopus oocytes assessed as effect on glutamate-induced response by two-electrode voltage clamp technique; format: cell-based; conditions: Oocyte
Glutamate receptor 1 (Rattus norvegicus), sequence (P19490 whole entry): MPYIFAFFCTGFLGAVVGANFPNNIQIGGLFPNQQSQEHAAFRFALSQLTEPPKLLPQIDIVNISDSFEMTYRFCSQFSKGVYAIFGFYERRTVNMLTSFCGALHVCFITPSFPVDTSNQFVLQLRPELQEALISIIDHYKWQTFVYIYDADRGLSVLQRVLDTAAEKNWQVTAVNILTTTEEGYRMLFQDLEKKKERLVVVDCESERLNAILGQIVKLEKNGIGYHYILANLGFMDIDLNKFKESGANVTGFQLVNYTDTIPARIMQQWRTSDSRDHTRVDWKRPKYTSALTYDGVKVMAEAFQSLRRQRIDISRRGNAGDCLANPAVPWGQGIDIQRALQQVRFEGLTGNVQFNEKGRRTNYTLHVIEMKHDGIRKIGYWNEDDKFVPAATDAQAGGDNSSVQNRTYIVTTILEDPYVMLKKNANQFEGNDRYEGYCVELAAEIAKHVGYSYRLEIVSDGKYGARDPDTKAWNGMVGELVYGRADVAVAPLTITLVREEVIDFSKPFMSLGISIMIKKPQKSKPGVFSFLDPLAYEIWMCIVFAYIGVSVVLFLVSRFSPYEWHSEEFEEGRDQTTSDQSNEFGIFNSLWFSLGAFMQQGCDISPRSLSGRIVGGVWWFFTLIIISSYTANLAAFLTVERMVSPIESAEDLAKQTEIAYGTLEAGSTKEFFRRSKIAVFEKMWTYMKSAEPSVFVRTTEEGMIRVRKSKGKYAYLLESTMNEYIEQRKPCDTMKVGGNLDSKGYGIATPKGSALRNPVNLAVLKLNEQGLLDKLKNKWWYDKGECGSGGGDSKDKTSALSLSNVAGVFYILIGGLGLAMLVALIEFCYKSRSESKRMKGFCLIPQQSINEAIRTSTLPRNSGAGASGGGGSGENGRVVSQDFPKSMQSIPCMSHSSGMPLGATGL
Summary of the method: (§2)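 Oocytes injected with 1–5 ng cRNA, kept in Barth's solution at 15°C for 2–5 days. Clamped at -40 mV in 90 NaCl, 1.0 KCl, 0.5 BaCl₂, 0.005 EDTA, 10 HEPES (mM), pH 7.4, 23°C. Receptors activated by 100 µM glutamate with compound co-applied. GluK2 oocytes pretreated with 10 µM concanavalin A for 10 min. DMSO 0.05–0.5% final.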

[5] = molecular target: Glutamate NMDA receptor; Grin1/Grin2c (Rattus norvegicus) (UniProt P35439+Q00961); test: Activity at rat recombinant GluN1/GluN2C receptor expressed in Xenopus oocytes assessed as potentiation of glycine/glutamate-induced activation at 100 uM by two-electrode voltage clamp technique relative to control; format: cell-based; conditions: Oocyte; summary of the method: as §1
[6] = molecular target: Glutamate NMDA receptor; Grin1/Grin2b (Rattus norvegicus) (UniProt P35439+Q00960); test: Activity at rat recombinant GluN1/GluN2B receptor expressed in Xenopus oocytes assessed as potentiation of glycine/glutamate-induced effect at 100 uM by two-electrode voltage clamp technique relative to control; format: cell-based; conditions: Oocyte; summary of the method: as §1
[7] = molecular target: Glutamate receptor ionotropic, kainate 2 (Rattus norvegicus) (UniProt P42260); test: Activity at rat recombinant GluK2 receptor expressed in Xenopus oocytes assessed as effect on glutamate-induced response by two-electrode voltage clamp technique; format: cell-based; conditions: Oocyte; summary of the method: as §2
Glutamate receptor ionotropic, kainate 2 (Rattus norvegicus), sequence (P42260 whole entry): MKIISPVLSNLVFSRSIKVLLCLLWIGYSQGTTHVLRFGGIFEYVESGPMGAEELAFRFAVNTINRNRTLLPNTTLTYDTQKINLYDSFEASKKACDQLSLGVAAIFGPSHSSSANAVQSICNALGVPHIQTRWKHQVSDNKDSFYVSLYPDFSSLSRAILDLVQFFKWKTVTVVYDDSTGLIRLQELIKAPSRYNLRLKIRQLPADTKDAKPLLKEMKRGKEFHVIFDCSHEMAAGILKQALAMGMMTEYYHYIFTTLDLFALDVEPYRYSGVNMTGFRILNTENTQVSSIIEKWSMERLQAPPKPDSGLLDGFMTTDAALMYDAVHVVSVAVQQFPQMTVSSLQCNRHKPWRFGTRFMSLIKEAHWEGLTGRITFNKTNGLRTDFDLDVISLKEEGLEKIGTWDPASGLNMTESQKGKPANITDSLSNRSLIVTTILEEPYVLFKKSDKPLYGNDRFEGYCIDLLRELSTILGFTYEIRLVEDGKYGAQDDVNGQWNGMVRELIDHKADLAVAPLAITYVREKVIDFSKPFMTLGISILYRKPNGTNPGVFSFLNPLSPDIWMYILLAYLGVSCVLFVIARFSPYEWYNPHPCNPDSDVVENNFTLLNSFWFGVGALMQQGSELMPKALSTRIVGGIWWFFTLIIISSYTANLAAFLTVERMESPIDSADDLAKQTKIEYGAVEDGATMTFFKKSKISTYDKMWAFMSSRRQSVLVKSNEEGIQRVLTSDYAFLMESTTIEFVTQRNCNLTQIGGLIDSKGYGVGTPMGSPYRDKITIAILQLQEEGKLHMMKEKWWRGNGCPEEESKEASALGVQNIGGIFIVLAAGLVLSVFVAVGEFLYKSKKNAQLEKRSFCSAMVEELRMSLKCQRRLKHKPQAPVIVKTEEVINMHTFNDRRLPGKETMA

Row | Structure (SMILES) | EC50 [2] [µM] | EC50 [3] [µM] | Activity [4] | also measured
1 | COc1ccc(OCC2c3cc(OC)c(OC)cc3CCN2C(=O)c2cccc([N+](=O)[O-])c2)cc1 (racemic) | 13 | 11 |  | Activity [1]: 70%
2 | COc1ccc(OCC2c3cc(OC)c(OC)cc3CCN2C(=O)CN2CCOCC2)cc1 (racemic) |  |  | inactive | 
3 | COc1ccc(OCC2c3cc(OC)c(OC)cc3CCN2C(=O)c2cccc(C(Cl)Cl)c2)cc1 (racemic) | 5.4 | 3.7 |  | 
4 | COc1ccc(OCC2c3c(cc(OC)cc3OC)CCN2C(=O)c2cccc(Cl)c2)cc1 (racemic) | 9.2 |  |  | 
5 | COc1ccc(OCC2c3cc(OC)c(OC)cc3CCN2C(=O)c2cccc(I)c2)cc1 (racemic) | 4.9 | 4 |  | 
6 | COc1ccc(OCC2c3cc(OC)c(OC)cc3CCN2C(=O)c2ccc3ccccc3c2)cc1 (racemic) |  |  | inactive | Activity [5]: 136%
7 | COc1ccc(OCC2c3ccc(C)cc3CCN2C(=O)c2cccc(Cl)c2)cc1 (racemic) | 4.7 | 5 |  | 
8 | COc1ccc(OCC2c3cc(OC)c(OC)cc3CCN2C(=O)N2CCOCC2)cc1 (racemic) |  |  |  | Activity [6]: Active
9 | COc1ccc(OCC2c3cc(OC)c(OC)cc3CCN2C(=O)c2ccc(Cl)cc2)cc1 (racemic) |  | 4.1 |  | 
10 | COc1ccc(OCC2c3cc(OC)c(OC)cc3CCN2C(=O)c2cccc(Cl)c2Cl)cc1 (racemic) |  | 1.4 |  | 
11 | COc1ccc(/C=C/C2c3cc(OC)c(OC)cc3CCN2C(=O)c2ccccc2)cc1 (racemic) | 35 | 35 | inactive | 
12 | COc1ccc(OCC2c3cc(OC)c(OC)cc3CCN2C(=O)c2cccc(F)c2)cc1 (racemic) | 7 | 7.2 | inactive | Activity [7]: inactive
13 | COc1ccc(CCC2c3cc(OC)c(OC)cc3CCN2C(=O)c2cccc(Br)c2)cc1 (racemic) | 15 | 11 | inactive | 
14 | CCc1ccc(OCC2c3cc(OC)c(OC)cc3CCN2C(=O)c2ccccc2)cc1 (racemic) |  | 23 |  | 
15 | COc1ccc(OCC2c3ccc(OC)cc3CCN2C(=O)c2cccc(C(C)=O)c2)cc1 (racemic) | 32 | 21 |  | 
16 | COc1ccc(OCC2c3cc(OC)c(OC)cc3CCN2C(=O)c2cccc(CCl)c2)cc1 (racemic) |  | 17 | inactive | Activity [6]: Active
17 | COc1ccc(OCC2c3cc(OC)c(OC)cc3CCN2C(=O)c2cccc(C)c2)cc1 (racemic) | 5.5 | 6.2 |  | 
18 | COc1ccc(OCC2c3cc(OC)c(OC)cc3CCN2C(=O)c2ccc(Cl)c(Cl)c2)cc1 (racemic) | 24 | 21 |  | 
19 | COc1ccc(/C=C/C2c3cc(OC)c(OC)cc3CCN2C(=O)c2cccc(Cl)c2)cc1 (racemic) | 1.3 | 1.1 |  | 
20 | COc1ccc(OCC2c3cc(OC)c(OC)cc3CCN2C(=O)c2ccccc2C)cc1 (racemic) |  |  |  | Activity [1]: 70%
21 | COc1ccc(OCC2c3cc(OC)c(OC)cc3CCN2C(=O)c2ccccc2)cc1 (racemic) | 11 | 12 | inactive | Activity [7]: inactive; Activity [6]: Active
22 | COc1ccc(CCC2c3cc(OC)c(OC)cc3CCN2C(=O)c2cccc(Cl)c2)cc1 (racemic) |  |  | inactive | 
23 | COc1ccc(OCC2c3ccc(OC)cc3CCN2C(=O)c2cccc(Br)c2)cc1 (racemic) | 2.9 | 2 | inactive | 
24 | COc1ccc(OCC2c3c(cc(OC)cc3OC)CCN2C(=O)c2ccccc2)cc1 (racemic) | 14 | 10 |  | 
25 | COc1ccc(OCC2c3cc(C)c(C)cc3CCN2C(=O)c2cccc(Cl)c2)cc1 (racemic) | 1.5 | 1.4 |  | 
26 | COc1ccc(OCC2c3ccc(C)cc3CCN2C(=O)c2ccccc2)cc1 (racemic) |  | 24 |  | 
27 | COc1ccc(OCC2c3cc(OC)c(OC)cc3CCN2C(=O)c2cccs2)cc1 (racemic) |  | 9 |  | 
28 | COC(=O)c1ccc(OCC2c3cc(OC)c(OC)cc3CCN2C(=O)c2cccc(Cl)c2)cc1 (racemic) |  |  |  | Activity [6]: Active

Row | Structure (SMILES) | EC50 [2] [µM] | EC50 [3] [µM] | Activity [4] | also measured
29 | COc1ccc(OCC2c3cc4c(cc3CCN2C(=O)c2cccc(Cl)c2)OCO4)cc1 (racemic) | 7.4 | 16 | inactive | 
30 | COc1ccc(/C=C/C2c3ccc(OC)cc3CCN2C(=O)c2cccc(Cl)c2)cc1 (racemic) | 1 | 1 | inactive | 
31 | COc1ccc(OCC2c3cc(OC)c(OC)cc3CCN2C(=S)Nc2cccc(C)c2)cc1 (racemic) | 4.9 | 5.2 |  | 
32 | CCOc1ccc(OCC2c3cc(OC)c(OC)cc3CCN2C(=O)c2cccc(Br)c2)cc1 (racemic) |  |  |  | Activity [6]: Active
33 | COc1cc2c(cc1OC)CN(C(=O)c1cccc(Br)c1)CC2 |  |  |  | Activity [1]: 70%
34 | CCOc1ccc(OCC2c3cc(OC)c(OC)cc3CCN2C(=O)c2cccc(Cl)c2)cc1 (racemic) |  |  |  | Activity [6]: Active
35 | COc1cc2c(cc1OC)CN(C(=O)c1ccccc1)CC2 |  |  | inactive | 
36 | COc1ccc(OCC2c3cc(C)c(C)cc3CCN2C(=O)c2cccc(Br)c2)cc1 (racemic) | 1.1 | 0.9 |  | 
37 | COc1ccc(/C=C/C2c3ccc(OC)cc3CCN2C(=O)c2cccc(Br)c2)cc1 (racemic) | 1.7 | 1.5 | inactive | 
38 | COc1ccc(OCC2c3cc(OC)c(OC)cc3CCN2C(=O)c2cccc(-c3ccccc3)c2)cc1 (racemic) | 3.6 | 2.9 |  | 
39 | COc1ccc(OCC2c3cc4c(cc3CCN2C(=O)c2cccc(Br)c2)OCO4)cc1 (racemic) | 3.4 | 3.2 |  | 
40 | COc1ccc(/C=C/C2c3cc(OC)c(OC)cc3CCN2C(=O)c2cccc(Br)c2)cc1 (racemic) | 2.8 | 2.8 | inactive | 
41 | COc1ccc(OCC2c3cc(OC)c(OC)cc3CCN2C(=O)c2cc(Cl)cc(Cl)c2)cc1 (racemic) | 1.9 | 4.8 | inactive | 
42 | COc1ccc(OCC2c3ccc(OC)cc3CCN2C(=O)c2cccc(Cl)c2)cc1 (racemic) |  |  | inactive | 
43 | COc1ccc(OCC2c3cc(OC)c(OC)cc3CCN2C(=O)c2cccc(OC)c2)cc1 (racemic) | 12 | 5.8 |  | Activity [6]: Active
44 | COc1cc2c(cc1OC)C(COc1ccc(N(C)C)cc1)N(C(=O)c1cccc(Cl)c1)CC2 (racemic) |  | 35 |  | 
45 | COc1cc2c(cc1OC)C(COc1ccc(N(C)C)cc1)N(C(=O)c1cccc(Br)c1)CC2 (racemic) |  | 12 |  | 
46 | COc1ccc(OCC2c3ccc(C)cc3CCN2C(=O)c2cccc(Br)c2)cc1 (racemic) | 3.6 | 3.2 |  | 
47 | COc1ccc(OCC2c3cc(OC)c(OC)cc3CCN2C(=O)c2cccc(C#N)c2)cc1 (racemic) | 7.7 | 29 | inactive | 
48 | COc1ccc(OCC2c3ccc(OCc4ccccc4)cc3CCN2C(=O)c2ccccc2)cc1 (racemic) | 2.3 | 0.7 |  | 
49 | COc1ccc(OCC2c3cc4c(cc3CCN2C(=O)c2ccccc2)OCO4)cc1 (racemic) |  |  |  | Activity [1]: 70%
50 | COc1cc2c(cc1OC)C(COc1ccc(SC)cc1)N(C(=O)c1cccc(Cl)c1)CC2 (racemic) | 5.3 | 5.1 |  | 
51 | COc1ccc(OCC2c3c(cc(OC)cc3OC)CCN2C(=O)c2cccc(Br)c2)cc1 (racemic) | 7.8 | 9 |  | 
52 | COc1ccc(OCC2c3ccc(OC)cc3CCN2C(=O)c2ccccc2)cc1 (racemic) | 5.7 | 7.5 |  | 
53 | COc1ccc(OCC2c3ccc(OCc4ccccc4)cc3CCN2C(=O)c2cccc(Cl)c2)cc1 (racemic) | 0.4 | 0.4 |  | 
54 | COc1ccc(OCC2c3cc(OC)c(OC)cc3CCN2C(=O)c2ccc(F)c(Cl)c2)cc1 (racemic) | 5.3 | 5.3 |  | 
55 | COc1ccc(OCC2c3cc(OC)c(OC)cc3CCN2C(=O)c2cccc(Br)c2)cc1 (racemic) | 2.2 | 0.9 | inactive | Activity [7]: inactive
